dFosB act: activators of delta FosB homodimer, primary screen, biochemical, fluorescence polarization, TAMRA-CDK5 oligo, single point; Protein FosB (Mus musculus), P13346; purified delta FosB; percent of positive-control signal above neutral wells; activation, % at 25 µM; hit rate 0.99% among 340,000;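 active = mean activation above about 17%, with every replicate also reaching it, limit read from the data, passing the limit was not always enough; inconclusive = only one of the two conditions met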
Target sequence (P13346 whole entry, looked up): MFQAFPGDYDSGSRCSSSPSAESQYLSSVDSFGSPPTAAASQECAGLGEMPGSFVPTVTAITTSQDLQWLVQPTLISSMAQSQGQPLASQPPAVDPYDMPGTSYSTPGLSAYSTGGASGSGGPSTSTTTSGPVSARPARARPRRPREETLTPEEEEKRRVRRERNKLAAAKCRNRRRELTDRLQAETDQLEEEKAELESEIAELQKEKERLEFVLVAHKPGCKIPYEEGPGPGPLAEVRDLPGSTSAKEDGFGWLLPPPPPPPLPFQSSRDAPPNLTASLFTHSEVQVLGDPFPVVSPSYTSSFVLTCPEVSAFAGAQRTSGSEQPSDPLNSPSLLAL
FGF22 binding: binders of human FGF22 protein, primary screen, FGF22 synaptogenesis inhibitor project, biophysical, thermal shift, single point. recombinant FGF22 thermal shift, SYPRO orange fluorescence; percent of sucrose octasulfate shift, DMSO zero. activity (Tm shift, normalised), % at 9.99 µM. hit rate 1.5% among 340,000. AID 651658, 2012;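 active = mean Tm shift, scaled 0 neutral to 100 positive control, at about 1.3% or above, every replicate too, limit read from the data; inconclusive = no clear call, values can overlap the other calls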
Target sequence (Q9HCT0 whole entry, looked up): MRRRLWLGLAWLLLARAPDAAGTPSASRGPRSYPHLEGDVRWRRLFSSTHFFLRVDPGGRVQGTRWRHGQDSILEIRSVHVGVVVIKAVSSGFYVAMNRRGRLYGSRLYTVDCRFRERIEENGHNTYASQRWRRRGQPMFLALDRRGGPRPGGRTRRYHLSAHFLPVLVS
CFTR F508del cor: F508del CFTR correction, initial screen, CFBE line, single point. CFBE cells, YFP halide quenching; stimulated with forskolin plus potentiator P3; % fluorescence drop versus neutral controls. activity (quench increase), % at 7.58 µM. hit rate 0.36% among 350,000. AID 720511, 2013;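 active = mean added fluorescence quench of at least 8% versus neutral control, with both replicates also reaching 8%; inconclusive = only one of the mean or replicate conditions met; inactive = mean below 8% and not both replicates reaching 8%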;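 also: cells transiently co-express mutant CFTR-F508del with the halide-sensitive YFP; corrector assay measuring rescue of mutant channel to the surface after 24 h compound exposure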
S100A4 MyoIIA: inhibitors of S100A4-myosin IIA peptide binding, primary screen, biochemical, fluorescence polarization, TAMRA-MyoIIA peptide | Protein S100-A4 (Homo sapiens), P26447 | inhibition, % at 10.7 µM | hit rate 0.14% among 360,000;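 active = mean inhibition of at least 70% across replicates, with every replicate also reaching that level; inconclusive = mean inhibition reaches 70% but some replicates fall short; inactive = mean inhibition below 70%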
Target sequence (P26447 whole entry, looked up): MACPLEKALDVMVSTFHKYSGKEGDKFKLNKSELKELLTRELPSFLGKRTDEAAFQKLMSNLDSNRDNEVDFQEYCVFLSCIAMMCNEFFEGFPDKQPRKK
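Test system – S100A4 monomer (human) · Compound – single-point compound testing · Schedule – 5 min incubation before reading · Probe or stimulus – TAMRA-labelled myosin IIA heavy-chain peptide probe, 5 nM · Benchmarks – neutral control DMSO, positive control TFP · Medium – Calcium-containing HEPES buffer, pH 7.2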
The depositor's hits bear a star; ? = inconclusive; . = not tested or not shown. An excerpt weighted towards active compounds, which were near 2.2% of everything screened.

SMILES	dFosB act	FGF22 binding	CFTR F508del cor	S100A4 MyoIIA
OCc1ccccc1-c1cnc2cccnn12	.	54.8*	1.9	-1.5
O=C(COc1cccc2c1CCN(Cc1ccccc1)C2=O)N1CCCCC1	-8.6	43.3*	-2.3	2.4
CC(C)NC(=O)N(C)C[C@H]1Oc2ncc(-c3cccc(C#N)c3)cc2C(=O)N([C@H](C)CO)C[C@@H]1C	.	-0.5	2.0	0.4
C[C@H]1CN([C@@H](C)CO)C(=O)c2cc(-c3cccnc3)cnc2O[C@@H]1CN(C)C(=O)Nc1ccccc1	.	.	-0.3	.
COCCCNc1ncnc2c1sc1nc(-c3ccco3)c3c(c12)CC(C)(C)OC3	-39.6	0.1	5.2	-2.9
CC(C)CC(N)c1csc(Nc2cnccn2)n1 (configuration not stated)	.	43.6*	1.1	-2.2
CCN1C(=O)[C@H]2[C@@H](c3ccc(-c4ccc(OC)cc4)cc3)N3CCC[C@@]3(C(=O)OC)[C@H]2C1=O	-6.0	-0.5	0.9	-4.6
CC(Sc1nc2ccccc2c(=O)n1CCCN1CCOCC1)C(=O)N1CCc2ccccc21 (configuration not stated)	-0.1	43.6*	2.9	-5.4
O=C1NC(Cc2ccc(O)cc2)c2nc3ccc(Br)cc3c(=O)n2-c2cc3ccccc3cc21 (configuration not stated)	.	-0.1	8.2*	1.3
CCCNC(=O)[C@@H]1[C@@H](CO)[C@@H]2Cn3c(cccc3=O)[C@@H]2N1Cc1ccccc1Cl	.	0.2	.	-1.1
CCOC=C1C(=O)N(C(C)=O)c2cc(OC)c(OC)cc21	-4.0	43.0*	-1.2	0.2
CCCCOc1ccc(C(=O)CCN2CCCCC2)cc1	6.6	0.2	1.2	2.6
CC(C)C(=O)N(c1ccc2oc(=O)sc2c1)S(=O)(=O)c1ccccc1	0.4	0.2	6.3	1.1
O=C(C[C@@H]1CC[C@@H]2[C@H](COC[C@@H](O)CN2C(=O)c2ccc3c(c2)OCO3)O1)NCCN1CCCC1	.	.	1.3	72.7*
CCOC(=O)C1=C(C)Nc2nc3ccccc3n2C1c1ccc(O)cc1 (configuration not stated)	-0.1	0.0	-0.9	20.9
O=C(O)c1ccc(N/N=C/c2ccc(-c3ccccc3Cl)o2)cc1	1.5	0.1	-10.9	4.4
O=C(CC1C(=O)NCCN1Cc1ccc(-c2ccccc2)cc1)NCC1CC1 (configuration not stated)	-7.9	43.8*	0.7	3.3
COc1ccc(-c2nnn(Cc3ccccc3)n2)cc1OC	4.0	0.0	0.3	-0.5
CN1CCN(c2ccc(S(=O)(=O)N3CCCCC3)cc2NC(=O)/C=C/c2ccc(OC(F)F)cc2)CC1	-19.3	0.3	0.9	3.7
COCC#Cc1ccc2c(c1)O[C@H](CN(C)Cc1ccc3c(c1)OCO3)[C@H](C)CN([C@@H](C)CO)S2(=O)=O	.	.	2.8	.
CO[C@@H]1CN(C)C(=O)c2cc(NC(=O)C3CC3)ccc2OC[C@@H](C)N(Cc2ccncc2)C[C@@H]1C	.	-0.2	1.1	-2.6
CCn1c(C)nc2cc(C(=O)OC)ccc21	-3.8	43.3*	-2.8	-1.1
Cc1cccc(NC(=O)CN2CCN(C(=O)CN3C(=O)NC4(CC(C)CC(C)(C)C4)C3=O)CC2)c1C (configuration not stated)	-18.9	-0.1	8.8*	-7.7
Cc1cc2[nH]c3c(c[n+](C)c4ccccc34)c2cc1C	-86.0	0.2	24.2*	1.0
NC(N)=NN=C1c2ccccc2-c2ccccc21	-20.5	0.0	1.1	-5.3
SMILES	dFosB act	FGF22 binding	CFTR F508del cor	S100A4 MyoIIA
CCCc1ccc(-c2cc(C(=O)NCCc3ccc(S(N)(=O)=O)cc3)c3ccccc3n2)cc1	10.7	.	.	.
Cc1ccc(NC(=O)CSc2nnc(-c3ccc(S(=O)(=O)N4CCCC4)cc3)o2)cc1C	70.0*	.	.	.
O=C(CN1CCOCC1)N[C@H]1CC[C@H](CCNC(=O)C2CCC2)O[C@@H]1CO	.	-0.2	1.4	8.5
Cc1ccc(S(=O)(=O)N(C)C[C@@H]2OCCCC[C@@H](C)Oc3ccc(NC(=O)Nc4ccc(F)cc4)cc3C(=O)N([C@@H](C)CO)C[C@@H]2C)cc1	.	-0.1	-3.3	-5.7
Cc1ccc2nc(C(=O)N3CCc4c([nH]c5ccccc45)C3c3ccccn3)cn2c1 (configuration not stated)	-11.5	43.0*	2.8	-0.9
COCC(=O)N(C)C[C@@H]1Oc2ncc(-c3ccc(C)cc3)cc2C(=O)N([C@@H](C)CO)C[C@@H]1C	.	-0.1	-1.4	0.4
Cc1cc2nnc(SCC(=O)N(C)C3CCS(=O)(=O)C3)n2c2ccccc12 (configuration not stated)	-3.6	43.1*	4.8	3.1
C[C@H](CO)N1C[C@H](C)[C@@H](CN(C)Cc2ccc(C(=O)O)cc2)Oc2ccc(NC(=O)Nc3ccc(F)cc3)cc2CC1=O	.	0.2	-2.1	3.5
N#CNC(=Nc1cccc(F)c1)SCc1ccccc1	-3.8	43.5*	-1.6	0.0
COc1ccc(N2CC(C(=O)N/N=C/c3c[nH]c4ccccc34)CC2=O)cc1 (configuration not stated)	-7.2	43.6*	2.2	11.4
C[C@@H]1CN([C@@H](C)CO)C(=O)c2cc(NC(=O)Nc3ccccc3)ccc2O[C@@H](C)CCCCO[C@@H]1CN(C)Cc1ccncc1	.	.	-3.3	.
CCC(/C=C1\Sc2ccc(OC)cc2N1CC)=C\c1sc2ccc(OC)cc2[n+]1CCCS(=O)(=O)[O-]	134.0*	0.1	3.7	98.9*
CCCCN1C(=O)C(CC(=O)NCCCN(C)C)CC(C(=O)N(CC)CC)=C1C (configuration not stated)	.	43.4*	-3.7	8.4
COc1ccccc1C(=O)NC(=O)CSc1ccc(C)c(C)c1	-4.6	43.0*	0.2	5.9
Oc1nc(-c2ccc(Br)cc2)n2ccncc12	1.3	43.3*	0.5	-5.9
Cn1cnc(S(=O)(=O)N2C[C@H](O)COC[C@H]3O[C@@H](CC(=O)NC4Cc5ccccc5C4)CC[C@@H]32)c1	.	-0.3	-1.1	-2.6
CCOC(=O)c1c(C)nc2sc(C(=O)Nc3ccc(OC)cc3)c(N)c2c1-c1ccc(OC)cc1	-11.8	.	.	.
COc1ccc(NC(=O)N[C@@H]2CC[C@@H](CCn3cc(-c4ccc(F)cc4)nn3)O[C@@H]2CO)cc1	.	0.0	9.2*	0.0
CNC(=S)NNC(=O)c1noc(C)c1C(=O)N1CCN(C(c2ccccc2)c2ccccc2)CC1	5.0	43.6*	1.1	0.6
O=C(N=Nc1c(O)[nH]c2ccccc12)c1cc(-c2ccc(F)cc2)n[nH]1	62.8*	-0.1	-0.4	6.8
COC(=O)[C@@]12C[C@@H](CC(=O)NCc3cccc4ccccc34)C(=O)N(Cc3cccc4ccccc34)C1=CCC(C)(C)C2	.	0.4	1.6	-3.4
O=[N+]([O-])c1cc(CN2CCN(c3cccc(C(F)(F)F)c3)CC2)c2cccnc2c1O	-4.7	43.1*	-2.9	0.4
O=C(CCN1C(=O)/C(=C\c2ccccc2)SC1=S)Nc1ccc(C(=O)O)cc1	-0.9	0.1	-2.6	-3.0
Cc1cc(C)n(-c2n[nH]c(C)c2[N+](=O)[O-])n1	0.2	44.4*	-2.2	0.4
O=[N+]([O-])CC(c1ccccc1)c1c[nH]c2ccccc12 (configuration not stated)	.	0.1	2.2	-1.6
CCC(=O)N[C@H]1CC[C@@H](CC(=O)NCc2ccc(OC)cc2)O[C@@H]1CO	.	-0.1	2.7	6.9

Screening data deposited in PubChem by Broad Institute.
